Experiments:
[1] = test system: U2OS Bmal1-dLuc circadian period lengthening, luminescence; assay: circadian period lengthening and CKI inhibition, late-stage follow-up, mechanism study for circadian clock modulator project, cell-based, U2OS Bmal1-dLuc, CKIdelta, CKIalpha, ERK2, CDK7 (AID 493019)
Method in brief: (§1)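 Material: Bmal1-dLuc U2OS cells and CKIalpha, CDK7 kinase reactions. Also added: 5 µM ATP for kinase assays. Doses: 10-point dilutions for period assay. Times: circadian recording 5 days, kinase reaction 3 h at 30 °C. Technique: luciferase luminescence every 100 min, Kinase-Glo residual-ATP luminescence for kinases. Read-out: Period-lengthening concentrations and kinase IC50.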

[2] = target: Casein kinase I isoform delta (Homo sapiens) (UniProt P48730); assay: as above; settings: U2OS Bmal1-dLuc circadian period lengthening, luminescence; for IC50: measured here: CKIdelta in vitro kinase
Method in brief: as §1

[3] = target: Mitogen-activated protein kinase 1 (Homo sapiens) (UniProt P28482); assay: as above; settings: U2OS Bmal1-dLuc circadian period lengthening, luminescence; measured here: ERK2 in vitro kinase
Method in brief: as §1

[4] = target: Cyclin-dependent kinase 7 (Homo sapiens) (UniProt P50613); assay: as above; settings: U2OS Bmal1-dLuc circadian period lengthening, luminescence; measured here: CDK7 in vitro kinase
Method in brief: as §1

[5] = target: Casein kinase I isoform alpha (Homo sapiens) (UniProt P48729); assay: as above; settings: U2OS Bmal1-dLuc circadian period lengthening, luminescence; for IC50: measured here: CKIalpha in vitro kinase
Method in brief: as §1

[6] = as above; settings: U2OS Bmal1-dLuc circadian period lengthening, luminescence; for EC (10 h period change): measured here: 10 h period lengthening; for EC (15 h period change): measured here: 15 h period lengthening
Method in brief: as §1

Compound | EC (5 h period change) [1] [nM] | IC50 [2] [µM] | IC50 [3] [µM] | IC50 [4] [µM] | IC50 [5] [µM] | EC (10 h period change) [6] [µM] | EC (15 h period change) [6] [µM] | EC50 ([2]; measured here: CKIdelta cell PER1 degradation) [µM] | EC50 ([5]; measured here: CKIalpha cell PER1 degradation) [µM]
CC(C)n1cnc2c(NCc3ccccc3)ncnc21 | 4400 | 21 | 160 | 29 | 23 | 17 | 38 | – | –
CC(C)n1cnc2c(NCc3cccc(C(F)(F)F)c3)ncnc21 | 1500 | 8.8 | 52 | 29 | 5.6 | 5.7 | 13 | 9.7 | 9.2

Source: PubChem BioAssay AID493019 (Circadian Research, Kay Laboratory, University of …, 2011)
